Data taken from ChEMBL document CHEMBL1133127, “Activation of antibacterial prodrugs by peptide deformylase” (Bioorg Med Chem Lett, 2000).

What was measured:
[1] = Half-life was determined; assay type: ADME; conditions: human
Procedure, shortened: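 Deformylated intermediate cyclizes to diketopiperazine, releasing FdU. Followed by C18 HPLC at 214 nm after PDF treatment in 20 mM sodium phosphate pH 7.4. First-order fit of ln(A0/A) versus time; half-life taken from the fit.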

[2] = system: Escherichia coli; test: Compound was tested for its antibacterial activity against Escherichia coli BL21(DE3) cells in luria broth; assay type: functional, organism-based
[3] = system: Escherichia coli; test: The compound was tested for activation by purified Escherichia coli PDF in vitro by measuring deformylation at pH 7.4; assay type: functional
Procedure, shortened: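 Purified E. coli PDF added to prodrug (~1 mM) in 20 mM sodium phosphate pH 7.4. Aliquots taken over time and quenched with equal volume 100 mM TFA. Analysed by C18 HPLC at 214 nm; kcat/KM derived from deformylation to intermediate.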

[4] = system: Staphylococcus epidermidis; test: The compound was tested for its antibacterial activity against Staphylococcus epidermidis.; assay type: functional, organism-based
[5] = system: Staphylococcus epidermidis; test: Compound was tested for its antibacterial activity against Staphylococcus epidermidis; assay type: functional, organism-based
[6] = system: Escherichia coli; test: The compound was tested for its antibacterial activity against Escherichia coli BL21(DE3) cells in luria broth; assay type: functional, organism-based

Row | half-life [1] | IC50 [2] | IC50 [4] | IC50 [5] | IC50 [6] | SMILES | k cat/Km [3]
1 | 51.1 min | > 100 µM | 50 µM | ~50 µM | – | CSCC[C@H](NC=O)C(=O)NC(C)(C)C(=O)OCC1OC(n2cc(F)c(=O)[nH]c2=O)CC1O (some centres not stated) | 28900 M⁻¹ s⁻¹
2 | 4.68 min | – | – | – | > 100 µM | CSCC[C@H](NC=O)C(=O)N1CCC[C@H]1C(=O)OCC1OC(n2cc(F)c(=O)[nH]c2=O)CC1O (some centres not stated) | –
3 | 2.07 min | – | – | – | > 100 µM | CSCC[C@H](NC=O)C(=O)N(C)[C@@H](CC(C)C)C(=O)OCC1OC(n2cc(F)c(=O)[nH]c2=O)CC1O (some centres not stated) | 1650 M⁻¹ s⁻¹
4 | 15.2 min | – | – | – | > 100 µM | CSCC[C@H](NC=O)C(=O)N1CCC[C@@H]1C(=O)OCC1OC(n2cc(F)c(=O)[nH]c2=O)CC1O (some centres not stated) | –
